Measurements from ChEMBL document CHEMBL4251598, “Development of novel bis-pyrazole derivatives as antitumor agents with potent apoptosis induction effects and DNA damage” (Eur J Med Chem, 2018).
Activity calls are given as the source filed them. The calls are words filed in the database; no cut-off is given here.

Tests used:
PC-3 = test: Induction of apoptosis in human PC3 cells; format: functional, cell-based
SMMC-7721 [1] = test: Antiproliferative activity against human SMMC7721 cells after 72 hrs by MTT assay; format: functional, cell-based; details: SMMC-7721, 72 h
Outline: (§1)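 Cells in DMEM with 10% FBS, 10^4 cells/mL, adhered overnight at 37 °C, 5% CO2. Treated in triplicate with a range of concentrations for 72 h. MTT (5 mg/mL solution) added for the last 4 h, formazan dissolved in DMSO, absorbance read at 570 nm. IC50 calculated from percent inhibition. Mean ± SD of three independent experiments.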

SGC-7901 = test: Antiproliferative activity against human SGC7901 cells after 72 hrs by MTT assay; format: functional, cell-based; details: SGC-7901, 72 h; outline: as §1
HCT-116 = test: Antiproliferative activity against human HCT116 cells after 72 hrs by MTT assay; format: functional, cell-based; details: HCT-116, 72 h; outline: as §1
SMMC-7721 [2] = test: Antiproliferative activity against human SMMC7721 cells assessed as inhibition of cell proliferation at 25 uM after 72 hrs by MTT assay relative to control; format: functional; details: SMMC-7721, 72 h
Outline: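 Cells in DMEM with 10% FBS, plated at 10^4 cells/mL, adhered overnight. Treated at 25 μM for 72 h. MTT added for the last 4 h, formazan dissolved in DMSO, A570 read. Inhibition expressed as percent of untreated. Mean + SD from three separate measurements.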

SMMC-7721 [3] = test: Induction of apoptosis in human SMMC7721 cells assessed as apoptotic cells at 3.2 uM after 72 hrs by FITC-Annexin-V/7AAD/propidium iodide staining based flow cytometry relative to control; format: functional
Outline: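 SMMC-7721 cells cultured overnight, then treated in triplicate with 0.2, 0.8 or 3.2 μM, vehicle, or ADM (3.2 μM) for 72 h. Stained with annexin V and PI (methods section: APC-annexin V/7-AAD) for 15 min at room temperature. Mean ± SD of three independent experiments.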

SMMC-7721 [4] = test: Induction of DNA double stranded breaks in human SMMC7721 cells assessed as increase in H2AX phosphorylation at S139 at 0.8 uM after 72 hrs by Western blot analysis; format: functional, cell-based
Outline: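 SMMC-7721 cells treated with vehicle, compound at 0.2, 0.8 or 3.2 μM, or ADM for 72 h. Lysates immunoblotted for H2AX pS139, p-p53 (Ser15), total p53 and β-actin, with ECL detection. Signals quantified by densitometry relative to β-actin, mean ± SD of three experiments.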

Row | Structure (SMILES) | IC50 (SMMC-7721 [1]) [µM] | IC50 (SGC-7901) [µM] | IC50 (HCT-116) [µM] | inhibition at 25 µM (SMMC-7721 [2]) [%] | further results
1 | CCOC(=O)c1cc(-c2ccccc2)nn1Cc1ccc(Cl)nc1 |  |  |  |  | IC50 (PC-3): 15.2 µM
2 | O=c1[nH]cc(F)c(=O)[nH]1 [FLUOROURACIL] | 37.8 | 34.4 | 29.5 |  | 
3 | CCc1nn(C)c(CO/N=C/c2c(C)nn(C)c2Oc2ccc(Br)cc2)c1Cl |  |  |  | < 80 | 
4 | CCc1nn(C)c(CO/N=C\c2c(C)nn(C)c2Oc2ccc(OC(F)(F)F)cc2)c1Cl |  |  |  | < 80 | 
5 | Cc1nn(C)c(Oc2ccc(Cl)cc2)c1/C=N\OCc1c(Cl)c(-c2ccc(F)cc2)nn1C | 7.97 | 8.11 | 6.03 | 80 | 
6 | CCc1nn(C)c(CO/N=C/c2c(C)nn(C)c2Oc2ccc(C)cc2)c1Cl |  |  |  | < 80 | 
7 | CCc1nn(C)c(CO/N=C\c2c(C)nn(C)c2Oc2ccccc2OC(F)(F)F)c1Cl |  |  |  | < 80 | 
8 | CCc1nn(C)c(CO/N=C/c2c(C)nn(C)c2Oc2ccc(F)cc2)c1Cl |  |  |  | < 80 | 
9 | CCc1nn(C)c(CO/N=C/c2c(C)nn(C)c2Oc2ccc(Cl)cc2)c1Cl |  |  |  | < 80 | 
10 | CCc1nn(C)c(CO/N=C/c2c(C)nn(C)c2Oc2cccc(C)c2)c1Cl |  |  |  | < 80 | 
11 | Cc1nn(C)c(Oc2ccc(OC(F)(F)F)cc2)c1/C=N\OCc1c(Cl)c(-c2ccc(F)cc2)nn1C | 5.21 | 2.97 | 2.31 | 80 | 
12 | COc1cccc2c1C(=O)c1c(O)c3c(c(O)c1C2=O)C[C@@](O)(C(=O)CO)C[C@@H]3O[C@H]1C[C@H](N)[C@H](O)[C@H](C)O1.Cl [DOXORUBICIN HYDROCHLORIDE] | 2.67 | 4.12 | 2.31 | 80 | Activity (SMMC-7721 [3]): 47.5%; Activity (SMMC-7721 [4]): Active
13 | Cc1ccc(Oc2c(/C=N\OCc3c(Cl)c(-c4ccc(F)cc4)nn3C)c(C)nn2C)cc1 | 5.23 | 4.62 | 2.91 | 80 | 
14 | Cc1nn(C)c(Oc2ccc(F)cc2)c1/C=N\OCc1c(Cl)c(-c2ccc(Cl)cc2)nn1C | 3.23 | 4.43 | 7.25 | 80 | 
15 | CCc1nn(C)c(CO/N=C/c2c(C)nn(C)c2Oc2ccccc2C)c1Cl |  |  |  | < 80 | 
16 | Cc1nn(C)c(Oc2ccc(OC(F)(F)F)cc2)c1/C=N\OCc1c(Cl)c(-c2ccc(Cl)cc2)nn1C | 8.67 | 3.22 | 3.02 | 80 | 
17 | COc1ccc(Oc2c(/C=N\OCc3c(Cl)c(-c4ccc(F)cc4)nn3C)c(C)nn2C)cc1 | 2.05 | 2.84 | 1.18 | 80 | 
18 | CCc1nn(C)c(CO/N=C/c2c(C)nn(C)c2Oc2ccccc2F)c1Cl |  |  |  | < 80 | 
19 | CCc1nn(C)c(CO/N=C/c2c(C)nn(C)c2Oc2ccc(I)cc2)c1Cl |  |  |  | < 80 | 
20 | Cc1ccc(Oc2c(/C=N\OCc3c(Cl)c(-c4ccc(Cl)cc4)nn3C)c(C)nn2C)cc1 | 5.84 | 3.73 | 2.85 | 80 | 
21 | Cc1nn(C)c(Oc2ccc(Br)cc2)c1/C=N\OCc1c(Cl)c(-c2ccc(Cl)cc2)nn1C | 7.13 | 5.96 | 5.91 | 80 | 
22 | CCc1nn(C)c(CO/N=C/c2c(C)nn(C)c2Oc2cccc(Cl)c2)c1Cl |  |  |  | < 80 | 
23 | CCc1nn(C)c(CO/N=C/c2c(C)nn(C)c2Oc2ccccc2OC)c1Cl |  |  |  | < 80 | 
24 | CCc1nn(C)c(CO/N=C/c2c(C)nn(C)c2Oc2ccccc2Cl)c1Cl |  |  |  | < 80 | 
25 | CCc1nn(C)c(CO/N=C\c2c(C)nn(C)c2Oc2ccc(OC)cc2)c1Cl |  |  |  | < 80 | 
26 | Cc1nn(C)c(Oc2ccc(Cl)cc2)c1/C=N\OCc1c(Cl)c(-c2ccc(Cl)cc2)nn1C | 6.82 | 7.51 | 4.67 | 80 | 
27 | Cc1nn(C)c(Oc2ccc(F)cc2)c1/C=N\OCc1c(Cl)c(-c2ccc(F)cc2)nn1C | 6.64 | 7.08 | 8.02 | 80 | 
